Experimental data from ChEMBL document CHEMBL1681759, “Synthesis and biological evaluation of benzimidazole-5-carbohydrazide derivatives as antimalarial, cytotoxic and antitubercular agents” (Bioorg Med Chem, 2011).
In brackets after ≈: the same amount, converted by molar mass.

What was measured:
Plasmodium berghei [1] = experiment: Antimalarial activity against chloroquine-susceptible Plasmodium berghei ANKA assessed as inhibition of trophozoite extract-mediated mouse hemoglobin hydrolysis at 10 mM after 18 hrs by SDS-PAGE; format: functional
Procedure, shortened: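 Trophozoite extract came from P. berghei-infected mouse blood at 30–50% parasitemia: RBCs percoll-purified (80–70%), saponin-lysed, then freeze–thawed three times. Substrate was native haemoglobin from uninfected mouse erythrocytes lysed in water. The mix held GSH and acetate buffer (0.2 M, pH 5.4). Compound was added in DMSO and incubated 37 °C, 18 h. Reactions were stopped with reduced sample buffer.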

[2] = Inhibition of beta-hematin formation assessed as inhibition of […] polymerization at […] after 48 hrs; format: functional
Procedure, shortened: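 Hemin chloride (50 µL, 4 mM in DMSO) was mixed in triplicate with compound in DMSO; water or DMSO served as controls. Reaction was started with acetate buffer (0.2 M, pH 4.4) and run 37 °C for 48 h. The pellet was DMSO-washed twice, dissolved in 0.2 N NaOH, diluted 1:2 in 0.1 N NaOH, and read at 405 nm as % inhibition of FP polymerization.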

Plasmodium berghei [3] = experiment: Antimalarial activity against chloroquine-susceptible Plasmodium berghei ANKA infected in Balb-C mouse assessed as mouse survival days at 20 mg/kg, ip qd for 4 days […] relative to untreated control; format: functional; conditions: route intraperitoneal
Plasmodium berghei [4] = experiment: Antimalarial activity against chloroquine-susceptible Plasmodium berghei ANKA infected in Balb-C mouse assessed as inhibition parasitemia at 20 mg/kg, ip qd for 4 days […]; format: functional; conditions: 96 h, route intraperitoneal
Procedure, shortened: (§1)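 Balb-C mice (18–23 g, n = 6) were infected iv in the caudal vein with 10⁶ P. berghei ANKA-infected RBCs. Dosing started 2 h post-infection: 20 mg/kg ip once daily for 4 days, DMSO stock diluted in Saline-Tween 20 (2%). Chloroquine 25 mg/kg served as positive control; untreated mice were controls. Parasitemia was read on day 4 from Giemsa smears, and survival days were recorded.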

Plasmodium berghei [5] = experiment: Antimalarial activity against chloroquine-susceptible Plasmodium berghei ANKA infected in Balb-C mouse; format: functional, organism-based; procedure, shortened: as §1
[6] = test system: Mycobacterium tuberculosis; experiment: Antimycobacterial activity against Mycobacterium tuberculosis H37Rv after 5 days by tetrazolium microplate assay; format: functional; conditions: 120 h
Procedure, shortened: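 Tetrazolium microplate assay run in 7H9GC broth. DMSO stocks (4 mg/mL) were diluted to final 0.4–25 µg/mL. Isoniazid (0.125–32 µg/mL) and rifampin (0.063–16 µg/mL) were positive controls; inoculum-only and DMSO controls were included. Plates were incubated 5 days at 37 °C, then an MTT-Tween 80 mix was added and incubation continued 24 h at 37 °C. Run in triplicate. MIC = lowest concentration preventing the yellow-to-purple colour change.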

MCF7 = experiment: Cytotoxicity against human MCF7 cells assessed as growth inhibition after 48 hrs by sulforhodamine B assay; format: functional; conditions: MCF7, 48 h
Procedure, shortened: (§2)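 Cells were exposed to serial compound dilutions in 96-well plates for 48 h at 37 °C alongside solvent controls. Growth was read colorimetrically by sulforhodamine B. GI50 is the concentration giving a 50% reduction in absorbance versus solvent-treated controls, derived by linear regression.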

K562 = experiment: Cytotoxicity against human K562 cells assessed as growth inhibition after 48 hrs by sulforhodamine B assay; format: functional; conditions: K562, 48 h; procedure, shortened: as §2
HT-29 = experiment: Cytotoxicity against human HT-29 cells assessed as growth inhibition after 48 hrs by sulforhodamine B assay; format: functional; conditions: HT-29, 48 h; procedure, shortened: as §2
DU-145 = experiment: Cytotoxicity against human DU145 cells assessed as growth inhibition after 48 hrs by sulforhodamine B assay; format: functional; conditions: DU-145, 48 h; procedure, shortened: as §2
[7] = Cytotoxicity against african green monkey Vero cells assessed as growth inhibition after 48 hrs by sulforhodamine B assay; format: cell-based; conditions: chlorocebus sabaeus; procedure, shortened: as §2
M14 = experiment: Cytotoxicity against human M14 cells assessed as growth inhibition after 48 hrs by sulforhodamine B assay; format: functional; conditions: M14, 48 h; procedure, shortened: as §2
NCI-H460 = experiment: Cytotoxicity against human H460 cells assessed as growth inhibition after 48 hrs by sulforhodamine B assay; format: functional; conditions: NCI-H460, 48 h; procedure, shortened: as §2
[8] = Cytotoxicity against mouse 3T3 cells assessed as growth inhibition after 48 hrs by sulforhodamine B assay; format: cell-based; conditions: NIH3T3 cells; procedure, shortened: as §2

SMILES | inhibition at 10000 µM (Plasmodium berghei [1]) [%] | inhibition [2] [%] | Survival (Plasmodium berghei [3]) [days] | inhibition in vivo at 20 mg/kg (Plasmodium berghei [4]) [%] | IC50 (Plasmodium berghei [5]) [µM] | MIC [6] [µg/mL] | GI50 (MCF7) [µg/mL] | GI50 (K562) [µg/mL] | GI50 (HT-29) [µg/mL] | GI50 (DU-145) [µg/mL] | GI50 at 48 h [7] [µg/mL] | GI50 (M14) [µg/mL] | GI50 (NCI-H460) [µg/mL] | GI50 at 48 h [8] [µg/mL]
COc1ccc(C(=O)NNC(=O)c2ccc3[nH]c(-c4ccc([N+](=O)[O-])s4)nc3c2)cc1OC | 38.2 | 70.8 | 13.8 | 16.1 | 21.4 |  |  |  |  |  |  |  |  | 
CO[C@H]1/C=C/O[C@@]2(C)Oc3c(C)c(O)c4c(O)c(c(/C=N/N5CCN(C)CC5)c(O)c4c3C2=O)NC(=O)/C(C)=C\C=C\[C@H](C)[C@H](O)[C@@H](C)[C@@H](O)[C@@H](C)[C@H](OC(C)=O)[C@@H]1C [RIFAMPIN] |  |  |  |  |  | 0.063 (≈ 0.0766 µM) |  |  |  |  |  |  |  | 
O=C(O)c1ccc2[nH]c(-c3ccc([N+](=O)[O-])s3)nc2c1 | 0 | 57.6 | 12.2 | 11.5 | 21.1 |  |  |  |  |  |  |  |  | 
O=C(NNC(=O)c1ccc2[nH]c(-c3ccc([N+](=O)[O-])s3)nc2c1)c1cccc(Oc2ccccc2)c1 | 0 | 76.5 | 11 | 7.28 | 19.1 |  |  |  |  |  |  |  |  | 
O=C(NNC(=O)c1ccc2[nH]c(-c3ccc([N+](=O)[O-])o3)nc2c1)c1ccc(Cl)cc1 | 33.8 | 59.6 | 9.8 | 27.4 | 23.4 |  |  |  |  |  |  |  |  | 
O=C(O)c1ccc2[nH]c(-c3ccc([N+](=O)[O-])o3)nc2c1 | 0 | 95.4 | 17 | 4.02 | 8.43 | > 25 | > 250 | 250 (≈ 915 µM) | 250 (≈ 915 µM) | 125 (≈ 458 µM) | > 250 | 250 (≈ 915 µM) | 125 (≈ 458 µM) | 62.5 (≈ 229 µM)
O=C(NNC(=O)c1ccc2[nH]c(-c3ccc([N+](=O)[O-])o3)nc2c1)c1ccccc1 | 0 | 79.2 | 13.6 | 10.1 | 10.9 | 12.5 (≈ 31.9 µM) | 62.5 (≈ 160 µM) | 15.6 (≈ 39.9 µM) | 31.2 (≈ 79.9 µM) | 15.6 (≈ 39.9 µM) | 31.2 (≈ 79.9 µM) | 15.6 (≈ 39.9 µM) | 62.5 (≈ 160 µM) | 31.2 (≈ 79.9 µM)
COc1ccc(C(=O)NNC(=O)c2ccc3[nH]c(-c4ccc([N+](=O)[O-])o4)nc3c2)cc1OC | 34.5 | 94.8 | 12.2 | 4.8 | 8.71 | > 25 | 31.2 (≈ 69.2 µM) | 15.6 (≈ 34.6 µM) | 15.6 (≈ 34.6 µM) | 15.6 (≈ 34.6 µM) | 62.5 (≈ 138 µM) | 15.6 (≈ 34.6 µM) | 15.6 (≈ 34.6 µM) | 31.2 (≈ 69.2 µM)
O=C(NNC(=O)c1cc2ccccc2cc1O)c1ccc2[nH]c(-c3ccc([N+](=O)[O-])s3)nc2c1 | 14.1 | 75.8 | 18.8 | 1.8 | 11.1 | > 25 | 62.5 (≈ 132 µM) | 31.2 (≈ 66 µM) | 62.5 (≈ 132 µM) | 62.5 (≈ 132 µM) | 31.2 (≈ 66 µM) | 62.5 (≈ 132 µM) | 62.5 (≈ 132 µM) | 31.2 (≈ 66 µM)
O=C(NNC(=O)c1ccc2[nH]c(-c3ccc([N+](=O)[O-])o3)nc2c1)c1cccc(Cl)c1 | 39 | 73.4 | 12.4 | 3.38 | 10.3 |  |  |  |  |  |  |  |  | 
NNC(=O)c1ccncc1 [ISONIAZID] |  |  |  |  |  | 0.125 (≈ 0.911 µM) |  |  |  |  |  |  |  | 
O=C(NNC(=O)c1cc2ccccc2cc1O)c1ccc2[nH]c(-c3ccc([N+](=O)[O-])o3)nc2c1 | 12.9 | 31.7 |  |  |  |  |  |  |  |  |  |  |  | 
O=C(NNC(=O)c1ccc2[nH]c(-c3ccc([N+](=O)[O-])s3)nc2c1)c1ccc(Cl)cc1 | 12.7 | 25.5 | 10.8 | 13.5 |  |  |  |  |  |  |  |  |  | 
CC(C)CC(=O)N[C@H](C(=O)N[C@H](C(=O)N[C@@H](CC(C)C)[C@@H](O)CC(=O)N[C@@H](C)C(=O)N[C@@H](CC(C)C)[C@@H](O)CC(=O)O)C(C)C)C(C)C [PEPSTATIN] | 95.5 |  |  |  |  |  |  |  |  |  |  |  |  | 
COc1cc(C(=O)NNC(=O)c2ccc3[nH]c(-c4ccc([N+](=O)[O-])s4)nc3c2)cc(OC)c1OC |  | 92.4 | 10 | 9.36 | 9.56 | > 25 | 31.2 (≈ 62.8 µM) | 31.2 (≈ 62.8 µM) | 62.5 (≈ 126 µM) | 62.5 (≈ 126 µM) | 31.2 (≈ 62.8 µM) | 62.5 (≈ 126 µM) | 62.5 (≈ 126 µM) | 31.2 (≈ 62.8 µM)
O=C(NNC(=O)c1ccc2[nH]c(-c3ccc([N+](=O)[O-])s3)nc2c1)c1ccccc1 | 39.2 | 86.2 | 12 | 10.1 | 10.8 |  |  |  |  |  |  |  |  | 
O=C(NNC(=O)c1ccc2[nH]c(-c3ccc([N+](=O)[O-])s3)nc2c1)c1cccc(Cl)c1 | 44.9 | 78.6 | 7.4 | 27.2 | 16 |  |  |  |  |  |  |  |  | 
O=C(NNC(=O)c1ccc2[nH]c(-c3ccc([N+](=O)[O-])o3)nc2c1)c1cccc(Oc2ccccc2)c1 |  | 84.6 | 10.6 | 12.9 | 14.1 | > 25 | > 7.8 | > 7.8 | > 7.8 | > 7.8 | > 7.8 | > 7.8 | > 7.8 | > 7.8
CCN(CC)CCCC(C)Nc1ccnc2cc(Cl)ccc12 (stereo unspecified) [CHLOROQUINE] | 24.1 | 94.2 | >30 | 1.3 |  |  |  |  |  |  |  |  |  | 
CC(=O)N[C@@H](CC(C)C)C(=O)N[C@@H](CC(C)C)C(=O)N[C@H](C=O)CCCNC(=N)N [LEUPEPTIN] | 91.6 |  |  |  |  |  |  |  |  |  |  |  |  | 
O=CNNC(=O)c1ccc2[nH]c(-c3ccc([N+](=O)[O-])s3)nc2c1 | 36.2 | 87.4 | 10.04 | 18.7 | 9.88 |  |  |  |  |  |  |  |  | 
